In the library only some 2.1% were active in any assay of this set; here they are far more common.
FAS-TE inh – FAS thioesterase (human) inhibition; recombinant FAS-TE, OMFH fluorogenic substrate, fluorescence endpoint; inhibition, % at 15 µM; AID 602261; actives 0.67% (n = 360,000);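 active means compounds whose normalised, plate-corrected inhibition of enzyme fluorescence in the single-dose primary screen is 50% or more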;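 further: 0% = DMSO with enzyme and 100% = substrate without enzyme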
Runt-CBFb FRET – inhibitors of human RUNX1 Runt domain binding to CBFb; Q01196+Q13951; Cerulean-Runt/Venus-CBFb FRET ratio 530/480, 1 h; inhibition, % at 20 µM; actives 0.46% (n = 220,000); AID 1496;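 active means inhibition over about 50% at 20 µM in the single-dose screen, limit read from the data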;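 further: 0% = DMSO wells and 100% = excess unlabeled CBFb competitor control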
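System: Cerulean-labeled Runt domain protein | Quantity: 100 nM of each labeled protein | Schedule: 1 h compound exposure, room temperature | Detection: Fluorescence energy transfer, 422 nm excitation, 530/480 nm emission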
m-calpain inh – calpain II (pig) inhibition; purified calpain II, fluorogenic peptide substrate, 30 min; inhibition, % at 16 µM; actives 0.37% (n = 220,000); AID 1236;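 active means inhibition above about 50%, limit read from the data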
RanGTP-Imp inh – disruptors of Ran-importin-beta complex formation – biochemical, FRET, CFP-Ran, YFP-importin-beta, homogeneous, primary screen. cell-free CFP-Ran/YFP-importin-beta FRET ratio. inhibition, % (no concentration beside the values). actives 1.1% (n = 300,000);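 active means more than half of the replicate wells show a fall in the fluorescence ratio signal beyond about 16%, limit read from the data, passing the limit was not always enough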;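 further: 0% = DMSO wells and 100% = Ran loaded with GDP instead of GTP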
Runt-SMMHC FRET – blocks binding of human RUNX1 Runt domain to CBFb-SMMHC; Cerulean-Runt/Venus-CBFb-SMMHC FRET ratio 530/480, 1 h; AID 1434; inhibition, % at 20 µM; Q01196+Q13951; actives 0.74% (n = 220,000);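 active means mean inhibition across duplicate retests at 20 µM reaching about 50%, limit read from the data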;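 further: 0% = DMSO wells and 100% = wells with excess untagged CBFb-SMMHC; inhibitors lower the FRET ratio by blocking Runt binding to CBFb-SMMHC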
* = called active by the depositor; i = inactive; ? = inconclusive; . = not tested or not shown.

SMILES | FAS-TE inh | Runt-CBFb FRET | m-calpain inh | RanGTP-Imp inh | Runt-SMMHC FRET
COc1ccc2c(c1)NC(c1cc(Cl)cc(Cl)c1O)c1cccn1-2 (centres undefined) | -5.3 | 13.3 | 26.5 | . | -5.9
CC(=O)c1c(N2CCN(Cc3ccccc3)CC2)nc(=S)n(Cc2ccccc2)c1C | -0.5 | 74.7* | 12.0 | 68.3* | 82.4*
Cc1cccc(N/C=C/C(=C(C#N)C#N)N(C)C)c1 | 0.8 | -1.9 | 60.4* | 8.4 | 0.1
COc1cccc(NC(=O)CNC(=O)Cn2cnc3sc(C)c(C)c3c2=O)c1 | 4.0 | . | . | -1.6 | .
CC(=O)Oc1ccc(-c2cc3c(OC(C)=O)cc(OC(C)=O)cc3oc2=O)cc1 | -4.0 | . | . | 122.7* | .
CC(=O)OCCCNc1cc(Sc2ccc(C)cc2)c2nonc2c1[N+](=O)[O-] | 18.4 | -28.5 | 9.2 | -1.2 | -88.6
COCCCNC(=O)CN1C(=O)c2ccccc2C1=O | -8.5 | -1.0 | -0.6 | -2.7 | 1.0
CC(=O)c1ccc2noc(-c3ccccc3)c2c1 | -0.2 | . | -58.2 | 2.2 | .
COc1ccc(OC)c(CCNC(=O)CCC(=O)N2CCOc3ccc(C)cc32)c1 | 2.7 | . | . | ? | .
O=c1[nH]c(=O)c2nc(-c3ccc(Cl)cc3)cnc2[nH]1 | 1.3 | 20.3 | i | 94.0* | .
O=C(Cn1cc([N+](=O)[O-])cn1)NC1CCCCCC1 | 10.7 | . | . | 1.6 | .
O=C1CC(C(=O)Nc2ccc(Cl)cc2)n2ncnc2N1 (centres undefined) | -6.5 | 0.2 | 74.2* | 1.3 | -1.6
CC[C@@]1(C(=O)OC)N[C@H](CN(C)C(=O)COc2ccccc2)[C@@H]2C(=O)N(C)C(=O)[C@@H]21 | -10.5 | . | . | . | .
CC1(C)C(=O)OC(c2c(F)c(F)c(F)c(F)c2F)C2(CCCCC2)C1=O (centres undefined) | 16.0 | -5.8 | 56.8* | 3.7 | 0.9
C(=N\n1cnnc1)/c1ccc(N2CCOCC2)s1 | -4.8 | 27.6 | -41.8 | 9.5 | 69.9*
Cn1c2ccccc2c(=O)c2cc(C#Cc3ccsc3)ccc21 | 3.6 | . | . | 73.1* | .
N#Cc1c(N)n(CCCN2CCOCC2)c2nc3ccccc3nc12 | -5.8 | 84.5* | . | . | 62.5*
O=C(N/N=C/c1c(O)n(-c2ccc(Cl)cn2)c(=O)c2ccccc12)c1ccncc1 | -6.5 | -22.3 | -0.1 | -6.3 | 85.5*
COc1ccccc1N(CCC#N)C(=O)COC(=O)CCC(=O)c1ccc(F)cc1 | -3.4 | . | . | . | .
CCOC(=O)c1cc(-c2csc(Nc3ccccc3Cl)n2)on1 | 29.3 | -2.6 | -3.6 | -1.7 | 0.6
Cc1ccc(C(=O)Nc2c3c(nn2C(C)(C)C)CS(=O)(=O)C3)cc1C | -7.0 | 98.1* | -13.1 | -1.8 | 6.1
CNc1cccc(-c2cccc(O)c2)n1 | -6.5 | . | . | . | .
CCOC(=O)C1(Cc2cccc(OC)c2)CCN(Cc2cccc3cnccc23)CC1 | 13.5 | 6.3 | 10.2 | 86.0* | 6.4
O=C(NCc1ccc(C(F)(F)F)cc1)C1CC(c2ccc(C(F)(F)F)cc2)=NO1 (centres undefined) | 16.9 | . | . | -1.4 | .
CCCCC(=O)OCCNC(=O)c1cc2ccccc2oc1=O | 3.6 | 1.0 | -30.9 | -0.3 | -3.5
SMILES | FAS-TE inh | Runt-CBFb FRET | m-calpain inh | RanGTP-Imp inh | Runt-SMMHC FRET
CCCn1c(C)cc(C(=O)COC(=O)c2nccnc2N)c1C | -5.5 | 10.8 | -24.9 | 25.5* | 6.9
CC1=Nc2ccc(C)c3nc(C)cc(c23)N1c1ccc(C)cc1 | -0.7 | . | -417.1 | 64.7* | .
C=CCNC(=O)c1c(N)n(-c2ccc3c(c2)OCO3)c2nc3ccccc3nc12 | -5.6 | 15.6 | -3.5 | -1.0 | 13.9
CN1C(N)=NC(=O)/C1=C/c1ccccc1F | -11.0 | -1.5 | 39.7 | 31.1* | 17.4
CCN(CC)S(=O)(=O)c1ccc(/C=C/C(=O)Nc2ccc(Br)cc2F)cc1 | 21.8 | 0.7 | -0.4 | 2.3 | 0.6
Fc1ccccc1-c1ccc(/C=N/Nc2nc3ccccc3[nH]2)o1 | -42.7 | 19.9 | -9.8 | . | 76.7*
CNC(=O)NC(=O)CN1C(=O)NC2(CCOc3ccccc32)C1=O (centres undefined) | -7.3 | . | . | -1.1 | .
CCOc1cc(/C=N/n2cnnc2)ccc1OS(=O)(=O)c1ccccc1 | 6.8 | -3.9 | 62.6* | . | 1.8
CC(=O)Nc1ccc(OCCC[n+]2ccccc2)cc1 | -5.1 | -1.4 | -24.9 | 16.6* | -2.0

Source: PubChem BioAssay (several laboratories)
